ChEMBL document CHEMBL1155483, “Anthranilic acid replacements in a niacin receptor agonist” (Bioorg Med Chem Lett, 2010)
One block for each compound: values may come before it.

Key:
[1] = molecular target: Hydroxycarboxylic acid receptor 2 (Homo sapiens) (UniProt Q8TDS4); assay: Displacement of [3H]niacin from human niacin receptor expressed in CHO-KI cells in presence of human serum; assay type: cell-based
Method in brief: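 Membranes from CHO-K1 cells stably expressing the niacin receptor; [3H]niacin displacement titrated with and without added human serum (serum level not stated); the serum shift is given as fold change. Values are means of two independent titrations, with calculated standard errors below 15%.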

[2] = Cmax in mouse plasma; assay type: ADME, organism-based
[3] = Half life in mouse plasma; assay type: ADME, organism-based
[4] = Oral bioavailability in mouse plasma; assay type: ADME, organism-based
[5] = Volume of distribution at steady state in mouse plasma; assay type: ADME, organism-based; conditions: read-out: Vdss
[6] = Clearance in mouse plasma; assay type: ADME, organism-based
[7] = molecular target: Hydroxycarboxylic acid receptor 2 (Homo sapiens) (UniProt Q8TDS4); assay: Displacement of [3H]niacin from human niacin receptor expressed in CHO-KI cells at 25 uM; assay type: cell-based
[8] = Clearance in rat plasma; assay type: ADME, organism-based
[9] = Half life in rat plasma; assay type: ADME, organism-based
[10] = Oral bioavailability in rat plasma; assay type: ADME, organism-based
[11] = Cmax in rat plasma; assay type: ADME, organism-based
[12] = Volume of distribution at steady state in rat plasma; assay type: ADME, organism-based; conditions: read-out: Vdss

Chain of Hydroxycarboxylic acid receptor 2 (Homo sapiens) (Q8TDS4 whole entry): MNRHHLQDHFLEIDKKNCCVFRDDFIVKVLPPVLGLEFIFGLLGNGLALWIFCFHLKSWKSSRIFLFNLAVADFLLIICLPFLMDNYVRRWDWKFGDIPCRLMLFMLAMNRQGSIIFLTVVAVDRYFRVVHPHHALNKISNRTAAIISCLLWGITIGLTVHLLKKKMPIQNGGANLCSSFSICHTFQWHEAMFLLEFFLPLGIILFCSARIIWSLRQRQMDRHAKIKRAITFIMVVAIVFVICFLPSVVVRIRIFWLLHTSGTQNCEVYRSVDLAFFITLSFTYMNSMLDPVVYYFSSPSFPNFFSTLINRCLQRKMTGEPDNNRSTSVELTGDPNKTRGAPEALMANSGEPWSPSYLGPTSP

SMILES: O=C(CCc1nc(-c2ccc(O)cn2)no1)NC1=C(C(=O)O)CCCC1
Cmax [2]: 3.9 µM
half-life [3]: 1.3 h
bioavailability [4]: 13%
Vd [5]: 0.21 L/kg
clearance [6]: 2 mL/min/kg

SMILES: NC(Cc1nc(-c2ccc(F)cn2)no1)C(=O)NC1=C(C(=O)O)CCCC1 (stereo not drawn)
Cmax [2]: 16 µM
fold change (FC) [1]: > 400
half-life [3]: 14 h
bioavailability [4]: 87%
Vd [5]: 1.4 L/kg
clearance [6]: 0.5 mL/min/kg

SMILES: O=C(CCc1ccc(-c2ccc(O)cc2)cc1)NC1=C(C(=O)O)CC(c2cccnc2F)CC1 (stereo not drawn)
Cmax [2]: 1.2 µM
half-life [3]: 1.8 h
bioavailability [4]: 12%
Vd [5]: 0.42 L/kg
clearance [6]: 5.4 mL/min/kg

SMILES: O=C(CCc1ccc(-c2ccc(O)cc2)cc1)Nc1ccccc1C(=O)O
Cmax [2]: 4 µM
half-life [3]: 2.4 h
bioavailability [4]: 35%
Vd [5]: 0.78 L/kg
clearance [6]: 8.7 mL/min/kg

SMILES: O=C(CCc1nc(-c2ccc(F)cn2)no1)NC1=C(C(=O)O)CCCC1
fold change (FC) [1]: > 400

SMILES: O=C(CCc1nc(-c2ccc(F)cn2)no1)NC1=C(C(=O)O)CC(c2cc(F)cc(F)c2)CC1 (stereo not drawn)
fold change (FC) [1]: 30

SMILES: C[C@H]1CC(NC(=O)CCc2nc(-c3ccc(O)cn3)no2)=C(C(=O)O)C[C@H]1c1cccc(F)c1
Cmax [2]: 0.3 µM
half-life [3]: 3.9 h
bioavailability [4]: 2%
Vd [5]: 0.76 L/kg
clearance [6]: 5.6 mL/min/kg

SMILES: NC(Cc1nc(-c2ccc(F)cn2)no1)C(=O)NC1=C(C(=O)O)CC(c2cc(F)cc(F)c2)CC1 (stereo not drawn)
fold change (FC) [1]: 30
clearance [8]: 2.3 mL/min/kg
half-life [9]: 4.8 h
bioavailability [10]: 44%
Cmax [11]: 3.8 µM
Vd [12]: 2.4 L/kg

The next lines start with the values.

fold change (FC) [1]: > 400
SMILES: O=C(CCc1ccc2cc(O)ccc2c1)NC1=C(C(=O)O)CC(c2cc(F)cc(F)c2)CC1 (stereo not drawn)

fold change (FC) [1]: > 400
SMILES: O=C(CCc1ccc2cc(O)ccc2c1)NC1=C(C(=O)O)CC(c2ccccc2F)CC1 (stereo not drawn)

fold change (FC) [1]: > 400
SMILES: CCCC1CCC(NC(=O)CCc2ccc3cc(O)ccc3c2)=C(C(=O)O)C1 (stereo not drawn)

fold change (FC) [1]: 200
SMILES: Cn1nccc1C1CCC(NC(=O)CCc2ccc3cc(O)ccc3c2)=C(C(=O)O)C1 (stereo not drawn)

fold change (FC) [1]: 90
SMILES: O=C(CCc1ccc2cc(O)ccc2c1)NC1=C(C(=O)O)CC(c2ccc(F)nc2)CC1 (stereo not drawn)

fold change (FC) [1]: 100
SMILES: O=C(CCc1ccc2cc(O)ccc2c1)NC1=C(C(=O)O)CC(c2cccnc2F)CC1 (stereo not drawn)

fold change (FC) [1]: > 400
SMILES: O=C(CCc1ccc2cc(O)ccc2c1)NC1=C(C(=O)O)CC(c2cccc(F)c2)CC1 (stereo not drawn)

fold change (FC) [1]: > 400
SMILES: Cn1cc(C2CCC(NC(=O)CCc3ccc4cc(O)ccc4c3)=C(C(=O)O)C2)cn1 (stereo not drawn)

inhibition [7]: 7%
SMILES: N#CC1CCC(NC(=O)CCc2ccc3cc(O)ccc3c2)=C(C(=O)O)C1 (stereo not drawn)
